ChEMBL document CHEMBL1781909, “Potent mGluR5 antagonists: pyridyl and thiazolyl-ethynyl-3,5-disubstituted-phenyl series” (Bioorg Med Chem Lett, 2011)

Assays:
[1] = biological target: T1, Metabotropic glutamate receptor 5 (Rattus norvegicus, UniProt P31424); experiment: Antagonist activity at rat mGluR5 expressed in human HEK-293 cells assessed as inhibition of glutamate-induced intracellular calcium mobilization; type: functional, cell-based, HEK293
[2] = Octanol-phosphate buffer partition coefficient, log D of the compound at pH 7.4; type: physicochemical
How it was run: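 Log D measured as partition of the [123I]-labelled compound between octanol and phosphate buffer pH 7.4.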

[3] = tested on: Rattus norvegicus; experiment: Analgesic activity in ip dosed rat post-operative pain model; type: functional
[4] = biological target: T1, Metabotropic glutamate receptor 5; experiment: Displacement of [3H]methoxy-PEPY from rat mGluR5 expressed in human HEK-293 cells by liquid scintillation counting; type: cell-based, HEK293
How it was run: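 Membranes from stable rat mGluR5-HEK293A cells (10 µg/well) incubated with 2 nM [3H]methoxy-PEPY in 50 mM Tris/0.9% NaCl, pH 7.4, with or without compound, 1 h at room temperature with shaking. Filtered on GF/B, washed three times, counted by liquid scintillation. Ki derived from fitted IC50; three experiments in duplicate.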

T1 sequence (P31424 whole entry): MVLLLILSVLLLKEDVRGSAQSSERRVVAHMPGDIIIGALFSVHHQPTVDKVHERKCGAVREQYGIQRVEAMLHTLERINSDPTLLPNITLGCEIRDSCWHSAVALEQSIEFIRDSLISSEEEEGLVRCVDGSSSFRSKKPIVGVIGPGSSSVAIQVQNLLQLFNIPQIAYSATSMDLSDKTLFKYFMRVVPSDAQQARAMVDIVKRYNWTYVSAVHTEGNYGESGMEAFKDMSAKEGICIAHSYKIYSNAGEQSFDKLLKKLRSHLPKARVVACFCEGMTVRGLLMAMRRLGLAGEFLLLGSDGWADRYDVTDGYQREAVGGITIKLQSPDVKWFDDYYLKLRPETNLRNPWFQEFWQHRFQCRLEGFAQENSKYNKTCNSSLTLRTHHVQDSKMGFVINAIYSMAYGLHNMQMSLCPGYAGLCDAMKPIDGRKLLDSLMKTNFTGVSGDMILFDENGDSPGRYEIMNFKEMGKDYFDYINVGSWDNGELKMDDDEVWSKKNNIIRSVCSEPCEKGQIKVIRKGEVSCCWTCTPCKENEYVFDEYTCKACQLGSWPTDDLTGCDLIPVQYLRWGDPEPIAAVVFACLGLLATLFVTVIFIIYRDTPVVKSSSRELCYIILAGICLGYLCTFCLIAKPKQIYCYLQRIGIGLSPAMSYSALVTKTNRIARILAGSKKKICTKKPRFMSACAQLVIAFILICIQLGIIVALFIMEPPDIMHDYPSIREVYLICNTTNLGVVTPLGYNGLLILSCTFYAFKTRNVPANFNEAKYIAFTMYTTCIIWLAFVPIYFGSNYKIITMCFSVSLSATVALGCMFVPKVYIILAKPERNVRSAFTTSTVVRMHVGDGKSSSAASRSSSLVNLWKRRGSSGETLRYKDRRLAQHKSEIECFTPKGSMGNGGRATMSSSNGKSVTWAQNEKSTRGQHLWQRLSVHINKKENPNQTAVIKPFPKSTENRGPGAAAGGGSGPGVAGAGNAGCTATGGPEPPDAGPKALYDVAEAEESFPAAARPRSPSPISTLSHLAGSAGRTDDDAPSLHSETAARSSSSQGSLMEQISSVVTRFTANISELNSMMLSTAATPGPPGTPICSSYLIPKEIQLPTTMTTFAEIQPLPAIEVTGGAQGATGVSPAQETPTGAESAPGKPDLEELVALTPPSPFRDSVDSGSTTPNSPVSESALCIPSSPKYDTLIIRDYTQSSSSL

| SMILES | IC50 [1] | Ki [4] | also measured |
| --- | --- | --- | --- |
| Cc1ccc(C#Cc2cc(Cl)cc(C#N)c2)nc1 | 1.22 nM | – | – |
| Cc1cccc(C#Cc2cc(I)cc(C#N)c2)n1 | 0.71 nM | – | – |
| Cc1cccc(C#Cc2cc([123I])cc(C#N)c2)n1 | – | – | logD [2]: 2.3 |
| Cc1cccc(C#Cc2ccccc2)n1 | – | – | ED50 [3]: 15 mg/kg |
| Cc1nc(C#Cc2cc(F)cc(Br)c2)cs1 | 1.11 nM | 1.06 nM | – |
| Cc1cccc(C#Cc2cc(F)cc(C#N)c2)n1 | 1.22 nM | – | – |
| Cc1nc(C#Cc2cc(I)cc(C#N)c2)cs1 | 1.05 nM | 2.14 nM | – |
| N#Cc1cc(C#Cc2ccccn2)cc([N+](=O)[O-])c1 | 1.32 nM | – | – |
| Cc1ccc(C#Cc2cc(Br)cc([N+](=O)[O-])c2)nc1 | 7.36 nM | – | – |
| Cc1nc(C#Cc2cc(Br)cc([N+](=O)[O-])c2)cs1 | 0.73 nM | 0.93 nM | – |
| Cc1cccc(C#Cc2cc(Cl)cc(C#N)c2)n1 | 1.22 nM | – | – |
| Cc1ccc(C#Cc2cc(F)cc(C#N)c2)nc1 | 0.32 nM | – | – |
| N#Cc1cc(Cl)cc(C#Cc2ccccn2)c1 | 1.03 nM | – | – |
| Cc1nc(C#Cc2cc(Br)cc(Br)c2)cs1 | 1.45 nM | 0.69 nM | – |
| Cc1nc(C#Cc2cc(I)cc([N+](=O)[O-])c2)cs1 | 1.75 nM | 1.84 nM | – |
| O=[N+]([O-])c1cc(F)cc(C#Cc2ccccn2)c1 | 0.66 nM | – | – |
| Cc1nc(C#Cc2cc(Cl)cc(C#N)c2)cs1 | 1.61 nM | 0.127 nM | – |
| Cc1ccc(C#Cc2cc(Br)cc(C#N)c2)nc1 | 1.02 nM | – | – |
| Cc1nc(C#Cc2cc(C#N)cc([N+](=O)[O-])c2)cs1 | 2.63 nM | 0.36 nM | – |
| Cc1nc(C#Cc2cc(Br)cc(C#N)c2)cs1 | 1.06 nM | 0.106 nM | – |
| N#Cc1cc(I)cc(C#Cc2ccccn2)c1 | 0.66 nM | – | – |
| O=[N+]([O-])c1cc(Br)cc(C#Cc2ccccn2)c1 | 0.39 nM | – | – |
| Cc1nc(C#Cc2cc(F)cc([N+](=O)[O-])c2)cs1 | 0.61 nM | 0.3 nM | – |
| Cc1cccc(C#Cc2cc(C#N)cc([N+](=O)[O-])c2)n1 | 3.68 nM | – | – |
| O=[N+]([O-])c1cc(I)cc(C#Cc2ccccn2)c1 | 2.09 nM | – | – |
| Cc1ccc(C#Cc2cc(C#N)cc([N+](=O)[O-])c2)nc1 | 2.64 nM | – | – |
| Cc1nc(C#Cc2cc(F)cc(C#N)c2)cs1 | 1.89 nM | 0.36 nM | – |
| Cc1cccc(C#Cc2cc(Br)cc([N+](=O)[O-])c2)n1 | 0.63 nM | – | – |
